Calls of active or inactive are those of the source. The calls are words filed in the database; no cut-off is given here.
Key:
Format in all cases: cell-based
[1] = biological target: T1, Neuronal acetylcholine receptor; alpha4/beta2 (Homo sapiens, UniProt P17787+P43681); experiment: Agonist activity at human alpha4beta2 nAChR expressed in HEK293 cells assessed as increase in calcium influx at 100 uM measured for 78 secs by Fluo-4-AM dye based FLIPR assay
Method in brief: (§1)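 Cells seeded 5 × 10^4/well 72 h before, 37 °C, 5% CO2; medium switched to HBSS (pH 7.4)/1% FBS 16–24 h before assay. Loaded 1 h at 37 °C with Fluo-4 plus 2.5 mM probenecid. Compound added alone on FLIPR, fluorescence (ex 488/em 510 nm) recorded 78 s; response normalized to maximal (±)-epibatidine response.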

[2] = biological target: T2, Neuronal acetylcholine receptor subunit alpha-7 (Homo sapiens, UniProt P36544); experiment: Agonist activity at human alpha7 nAChR expressed in rat GH3 cells assessed as increase in calcium influx at 100 uM measured for 78 secs by Fluo-4-AM dye based FLIPR assay; method in brief: as §1
[3] = biological target: T3, Neuronal acetylcholine receptor; alpha3/beta4 (Homo sapiens, UniProt P30926+P32297); experiment: Agonist activity at human alpha3beta4 nAChR expressed in HEK293 cells assessed as increase in calcium influx at 100 uM measured for 78 secs by Fluo-4-AM dye based FLIPR assay; method in brief: as §1
[4] = biological target: T1, Neuronal acetylcholine receptor; alpha4/beta2; experiment: Antagonist activity at human alpha4beta2 nAChR expressed in HEK293 cells assessed as inhibition of (+/-)-epibatidine-induced calcium influx up to 100 uM preincubated for 5 mins followed by (+/-)-epibatidine addition measured for 78 secs by Fluo-4-AM dye based FLIPR assay
Method in brief: (§2)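 Fluo-4-loaded cells (1 h, 37 °C, 2.5 mM probenecid) washed twice in HBSS/1% FBS, then preincubated 5 min with test ligand at various concentrations. 0.1 μM (±)-epibatidine added on FLIPR after 5-reading baseline; fluorescence (ex 488/em 510 nm) recorded 78 s. Response normalized to maximal epibatidine response; IC50 and nH from nonlinear least-squares curve fits; SD, n = 3.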

[5] = biological target: T1, Neuronal acetylcholine receptor; alpha4/beta2; experiment: Antagonist activity at human alpha4beta2 nAChR expressed in HEK293 cells assessed as inhibition of (+/-)-epibatidine-induced calcium influx preincubated for 5 mins followed by (+/-)-epibatidine addition measured for 78 secs by Fluo-4-AM dye based FLIPR assay; method in brief: as §2
[6] = biological target: T3, Neuronal acetylcholine receptor; alpha3/beta4; experiment: Antagonist activity at human alpha3beta4 nAChR expressed in HEK293 cells assessed as inhibition of (+/-)-epibatidine-induced calcium influx preincubated for 5 mins followed by (+/-)-epibatidine addition measured for 78 secs by Fluo-4-AM dye based FLIPR assay; method in brief: as §2
[7] = biological target: T2, Neuronal acetylcholine receptor subunit alpha-7; experiment: Antagonist activity at human alpha7 nAChR expressed in HEK293 cells assessed as inhibition of (+/-)-epibatidine-induced calcium influx preincubated for 5 mins followed by (+/-)-epibatidine addition measured for 78 secs by Fluo-4-AM dye based FLIPR assay; conditions: in the assay text read “GH3” for “HEK293”; method in brief: as §2
[8] = biological target: T1, Neuronal acetylcholine receptor; alpha4/beta2; experiment: Antagonist activity at human alpha4beta2 nAChR expressed in HEK293 cells assessed as inhibition of (+/-)-epibatidine-induced calcium influx at 1 uM preincubated for 5 mins followed by (+/-)-epibatidine addition measured for 78 secs by Fluo-4-AM dye based FLIPR assay; method in brief: as §2
[9] = biological target: T1, Neuronal acetylcholine receptor; alpha4/beta2; experiment: Antagonist activity at human alpha4beta2 nAChR expressed in HEK293 cells assessed as inhibition of (+/-)-epibatidine-induced calcium influx at 10 to 100 uM preincubated for 5 mins followed by (+/-)-epibatidine addition measured for 78 secs by Fluo-4-AM dye based FLIPR assay relative to control; method in brief: as §2
[10] = biological target: T1, Neuronal acetylcholine receptor; alpha4/beta2; experiment: Non-competitive inhibition of human alpha4beta2 nAChR expressed in HEK293 cells assessed as inhibition of (+/-)-epibatidine-induced calcium influx preincubated for 5 mins followed by (+/-)-epibatidine addition measured for 78 secs by Fluo-4-AM dye based FLIPR assay
Method in brief: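 (±)-Epibatidine concentration–response curves measured on hα4β2 HEK293 cells without drimane or after 5 min preincubation with 0.3, 1.0 and 3.0 μM; Fluo-4 Ca2+ fluorescence on FLIPR, 78 s recording; n = 3.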

T1 sequence (P17787 whole entry): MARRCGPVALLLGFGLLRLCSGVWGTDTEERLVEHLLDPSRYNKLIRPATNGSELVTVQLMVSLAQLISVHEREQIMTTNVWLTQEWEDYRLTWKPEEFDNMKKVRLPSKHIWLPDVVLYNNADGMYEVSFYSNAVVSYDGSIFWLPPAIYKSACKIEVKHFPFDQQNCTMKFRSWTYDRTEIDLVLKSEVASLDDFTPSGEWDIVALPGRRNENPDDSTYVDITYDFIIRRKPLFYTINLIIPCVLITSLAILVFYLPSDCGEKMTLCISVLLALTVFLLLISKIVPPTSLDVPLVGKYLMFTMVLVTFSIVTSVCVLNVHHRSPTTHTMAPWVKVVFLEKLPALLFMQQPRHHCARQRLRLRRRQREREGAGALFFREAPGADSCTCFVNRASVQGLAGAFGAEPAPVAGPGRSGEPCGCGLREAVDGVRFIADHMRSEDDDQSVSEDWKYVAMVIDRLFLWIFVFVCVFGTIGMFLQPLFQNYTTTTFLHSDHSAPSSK
T1 sequence (P43681 whole entry): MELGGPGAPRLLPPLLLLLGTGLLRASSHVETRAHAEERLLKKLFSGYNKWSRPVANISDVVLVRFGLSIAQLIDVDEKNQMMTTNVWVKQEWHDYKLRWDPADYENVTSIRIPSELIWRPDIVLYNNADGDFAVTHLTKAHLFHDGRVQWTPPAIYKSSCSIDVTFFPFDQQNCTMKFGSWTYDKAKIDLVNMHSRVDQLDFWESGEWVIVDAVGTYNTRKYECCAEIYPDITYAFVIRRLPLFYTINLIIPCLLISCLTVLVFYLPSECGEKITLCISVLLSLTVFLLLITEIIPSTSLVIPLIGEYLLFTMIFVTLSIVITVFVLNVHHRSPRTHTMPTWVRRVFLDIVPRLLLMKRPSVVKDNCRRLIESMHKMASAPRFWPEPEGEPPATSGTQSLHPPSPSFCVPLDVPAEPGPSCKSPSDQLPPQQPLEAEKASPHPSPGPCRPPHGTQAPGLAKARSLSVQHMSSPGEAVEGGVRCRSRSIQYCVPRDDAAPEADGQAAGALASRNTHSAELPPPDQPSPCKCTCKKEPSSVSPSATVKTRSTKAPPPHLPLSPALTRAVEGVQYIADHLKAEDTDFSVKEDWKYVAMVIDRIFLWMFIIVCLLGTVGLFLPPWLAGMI
T2 sequence (P36544 whole entry): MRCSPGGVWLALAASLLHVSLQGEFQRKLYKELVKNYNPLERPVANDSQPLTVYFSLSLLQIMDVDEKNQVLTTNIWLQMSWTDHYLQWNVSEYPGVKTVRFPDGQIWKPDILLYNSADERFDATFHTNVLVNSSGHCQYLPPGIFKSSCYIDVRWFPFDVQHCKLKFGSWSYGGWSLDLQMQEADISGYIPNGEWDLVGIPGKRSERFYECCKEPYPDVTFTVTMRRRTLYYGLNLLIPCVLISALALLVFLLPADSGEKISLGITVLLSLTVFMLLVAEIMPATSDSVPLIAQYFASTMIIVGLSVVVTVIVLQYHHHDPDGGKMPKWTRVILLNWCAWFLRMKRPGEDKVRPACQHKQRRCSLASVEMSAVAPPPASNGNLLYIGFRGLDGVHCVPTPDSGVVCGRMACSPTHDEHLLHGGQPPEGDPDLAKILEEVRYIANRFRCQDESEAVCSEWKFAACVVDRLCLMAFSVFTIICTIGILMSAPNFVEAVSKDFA
T3 sequence (P30926 whole entry): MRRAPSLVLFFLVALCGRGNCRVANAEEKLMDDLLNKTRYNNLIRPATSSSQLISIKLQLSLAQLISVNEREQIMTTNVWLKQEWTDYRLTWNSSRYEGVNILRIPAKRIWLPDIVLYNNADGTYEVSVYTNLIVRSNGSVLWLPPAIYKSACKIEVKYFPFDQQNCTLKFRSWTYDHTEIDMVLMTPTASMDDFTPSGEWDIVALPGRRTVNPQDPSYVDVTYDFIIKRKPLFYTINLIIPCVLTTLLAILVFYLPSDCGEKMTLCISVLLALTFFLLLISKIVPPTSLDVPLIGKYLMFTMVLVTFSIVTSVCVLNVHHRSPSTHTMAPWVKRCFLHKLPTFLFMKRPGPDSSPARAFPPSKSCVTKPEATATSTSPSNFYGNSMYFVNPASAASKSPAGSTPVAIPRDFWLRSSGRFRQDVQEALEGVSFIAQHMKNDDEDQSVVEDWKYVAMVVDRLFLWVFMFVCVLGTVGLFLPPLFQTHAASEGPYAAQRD
T3 sequence (P32297 whole entry): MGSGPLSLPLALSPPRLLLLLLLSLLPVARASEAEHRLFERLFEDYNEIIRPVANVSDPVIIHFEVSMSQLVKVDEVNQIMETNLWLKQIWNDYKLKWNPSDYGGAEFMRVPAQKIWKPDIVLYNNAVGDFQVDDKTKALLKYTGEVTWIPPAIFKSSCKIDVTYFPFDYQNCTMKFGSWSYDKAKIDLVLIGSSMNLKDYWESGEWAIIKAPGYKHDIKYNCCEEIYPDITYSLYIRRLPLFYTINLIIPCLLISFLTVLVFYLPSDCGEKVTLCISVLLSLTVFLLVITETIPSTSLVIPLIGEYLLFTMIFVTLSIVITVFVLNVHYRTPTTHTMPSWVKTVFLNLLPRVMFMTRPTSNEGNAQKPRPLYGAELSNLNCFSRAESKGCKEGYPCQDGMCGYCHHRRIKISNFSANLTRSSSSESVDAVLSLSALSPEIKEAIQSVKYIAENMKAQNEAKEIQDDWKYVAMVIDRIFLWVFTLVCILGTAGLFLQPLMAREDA

Activity [1] | Activity [2] | Activity [3] | IC50 [6] | IC50 [7] | inhibition [8] | IC50 ([5]; read-out: IC50) | inhibition [9] | inhibition [10] | Compound | inhibition [4] | IC50 ([5]; hek293)
inactive | inactive | inactive | 2.62 µM | 4.64 µM | Active | 1.57 µM | – | – | CC1(C)CCC[C@]2(C)[C@H]3COC(=O)C3=CC[C@@H]12 [CINNAMOLIDE] | – | –
inactive | inactive | inactive | 1.78 µM | 13.8 µM | – | 0.97 µM | 100% | Active | CC1(C)CCC[C@]2(C)[C@H]3C(=O)OCC3=CC[C@@H]12 [DRIMENIN] | – | –
inactive | inactive | inactive | 48.2 µM | > 100 µM | Active | 62.5 µM | – | – | CC1(C)CCC[C@]2(C)[C@@H](C=O)C(C=O)=CC[C@@H]12 [POLYGODIAL] | – | –

Compound | Activity [1] | Activity [2] | Activity [3] | IC50 [6] | IC50 [7] | inhibition [8] | IC50 ([5]; read-out: IC50) | inhibition [9] | inhibition [10] | inhibition [4] | IC50 ([5]; hek293)
CC1(C)CCC[C@]2(C)[C@@H]3C(=CC[C@@H]12)C(=O)O[C@H]3O [DENDOCARBIN A] | inactive | inactive | inactive | > 100 µM | > 100 µM | – | – | – | – | inactive | Not Active
Clc1ccc(C2C[C@@H]3CCC2N3)cn1 (stereo partly drawn) | inactive | inactive | inactive | – | – | Active | – | – | – | – | –

Reference: ChEMBL document CHEMBL4251719, “Drimane Sesquiterpenoids Noncompetitively Inhibit Human α4β2 Nicotinic Acetylcholine Receptors with Higher Potency Compared to Human α3β4 and α7 Subtypes” (J Nat Prod, 2018)
